The test system of data set [1] is Human immunodeficiency virus 1. Put plainly: Antiviral activity against HIV1 HXB2 pseudovirus infected in human TZM-bl cells assessed as inhibition of viral entry treated 1 hr post infection measured after 48 hrs by luciferase reporter gene assay. It counts as functional, cell-based. The method in brief:
(§1)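 TZM-bl cells, 1 x 10^4/well, cultured overnight at 37 °C, then infected with HXB2 Env pseudovirus. Plates spun 30 min at 2090 g at 4 °C, then held 90 min at 37 °C. Unbound virus washed off with PBS and fresh medium added. Compounds given at 10-15 times their IC50 at set times after infection. Cells lysed at 48 h and luciferase read. Two independent experiments, each in triplicate.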
In general terms: Reporter assays use an easily measured gene product as a stand-in for the process of interest.

The subject of data set [2] is Human immunodeficiency virus 1. Put plainly: Antiviral activity against HIV1 HXB2 pseudovirus infected in human TZM-bl cells assessed as inhibition of viral entry treated 2 to 4 hrs post infection measured after 48 hrs by luciferase reporter gene assay. It counts as functional, cell-based. The method in brief: as §1
For another data set, the system named is TZM. Description: Cytotoxicity against human TZM-bl cells incubated for 3 days by XTT assay. Particulars: tzm, 72 h. The format is cell-based. The method in brief: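 TZM-bl cells, 1 x 10^4/well, cultured overnight at 37 °C. Compounds added at graded concentrations for three days.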
In data set [3] the test system is Human immunodeficiency virus 1. Description: Antiviral activity against X4 tropic HIV1 HXB2 infected in human TZM-bl cells pretreated with virus for 30 mins followed by 3 days incubation with cells by luciferase reporter gene based single cycle infection assay. It counts as functional, cell-based. The method in brief:
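TZM-bl cells (1 x 10^4/well) were cultured overnight at 37 °C. HXB2-Env pseudovirus was preincubated 30 min with graded compound concentrations, then added to the cells for 3 days. Cells were washed and lysed, and luciferase was read. IC50 came from percent inhibition.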

Data set [4] has as its system Human immunodeficiency virus 1. Put plainly: Antiviral activity against HIV1 3B infected in human MT2 cells assessed as inhibition of p24 antigen production pretreated with virus for 30 mins followed by 4 days incubation with cells by sandwich ELISA based multicycle infection assay. It counts as functional, cell-based. The method in brief:
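MT-2 cells were infected with HIV-1 IIIB at 100 TCID50 and preincubated 30 min with graded compound concentrations. Medium was replaced next day. Supernatants were collected 4 days post-infection, lysed with equal volume 5% Triton X-100, and p24 was measured by sandwich ELISA. IC50 came from percent inhibition of p24.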
In general terms: ELISA stands for enzyme-linked immunosorbent assay.

For a further data set, the system named is MT2. Put plainly: Cytotoxicity against human MT2 cells incubated for 4 days by XTT assay. It counts as cell-based. The note with it: mt2, 96 h, 96 h. The method in brief: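 Run alongside the MT-2 multicycle infection assay. Compound at graded concentrations mixed with an equal volume of MT-2 cells (10^5 cells/ml). Medium replaced next day and culture continued four days.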
A general note: Formazan colour is commonly taken as a measure of viable cells.

Data set [5] is described as follows: Inhibition of HIV1 HXB2 gp120-mediated cell to cell fusion using human MAGI-CCR5 cells as indicator cells and Env/Tat-expressing HL2/3 cells as effector cells preincubated with MAGI-CCR5 cells for 1 hr followed by HL2/3 cells addition by beta-galactosidase reporter gene assay. The note with it: Human immunodeficiency virus 1, HXB2.
A short description of data set [6]: Inhibition of HIV1 reverse transcriptase by colorimetric assay. Also on record: species or system Human immunodeficiency virus 1. An outline of the steps:
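HIV-1 reverse transcriptase activity measured with a commercial colorimetric reverse transcriptase kit, following the maker's instructions.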

Data set [7] has as its system Human immunodeficiency virus 1. Put plainly: Antiviral activity against HIV1 HXB2 pseudovirus infected in human TZM-bl cells assessed as inhibition of viral entry treated 8 hrs post infection measured after 48 hrs by luciferase reporter gene assay. It counts as functional, cell-based. An outline of the steps: as §1
A short description of data set [8]: Aqueous solubility of the compound at 1 to 100 uM in PBS at pH 7.4 after 2 hrs by turbidimetric analysis. The format is physicochemical. The method in brief: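 DMSO stocks diluted 1:100 into phosphate-buffered saline pH 7.4, giving 1, 3, 10, 30 and 100 µM final in 1% DMSO. Seven replicate wells per concentration, incubated 2 h at 37 °C, absorbance read at 620 nm. Solubility taken as the concentration giving absorbance above the 1% DMSO vehicle.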

Data set [9] in a line: Apparent permeability from apical to basolateral side in human Caco2 cells at 10 uM at pH 7.4 by LC-MS/MS analysis. It counts as ADME, cell-based. Particulars: Caco-2, pH 7.4. The method in brief:
(§2)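 Caco-2 cells, passage 40-60, seeded on Transwell inserts at 1 x 10^5 cells/cm2 and grown 20 days in DMEM. Monolayers equilibrated 40 min in HBSS. Donor: compound at 10 µM final, 1% DMSO, in HBSS pH 7.4 with lucifer yellow as integrity marker. Sampled at 120 min, A-B and B-A, in duplicate, by LC-MS/MS. Papp = (dQ/dt)/(C0 × A); efflux ratio = Papp(B-A)/Papp(A-B).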

Data set [10] in a line: Apparent permeability from basolateral to apical side in human Caco2 cells at 10 uM at pH 7.4 by LC-MS/MS analysis. It counts as ADME, cell-based. The note with it: Caco-2, pH 7.4. An outline of the steps: as §2
Data set [11] is described as follows: Inhibition of CYP1A in human liver microsomes using ethoxyresorufin as substrate after 5 mins in presence of NADPH by LC-MS/MS analysis.

Data on 26 molecules can be found in ChEMBL document CHEMBL4007461, “Synthesis, Antiviral Potency, in Vitro ADMET, and X-ray Structure of Potent CD4 Mimics as Entry Inhibitors That Target the Phe43 Cavity of HIV-1 gp120” (J Med Chem, 2017).

As usually defined, the CC50 is the concentration giving 50% cytotoxicity. What is called IC50 is the point on the concentration scale where inhibition reaches its midpoint. Usually kinetic solubility stands for solubility judged after dilution from a stock solution rather than from solid. What is called Papp A→B is the apparent permeability from the apical to the basolateral side of a cell layer. Broadly, the Papp B→A is how fast a substance crosses the layer from the basolateral side.

Structures are written as SMILES. Active and inactive are the calls of the source. No cut-off for these calls is given here. Where only a bound is given, the exact number is not on record here.

For the molecule `c1cc(CN2CCCNCCNCCCNCC2)ccc1CN1CCCNCCNCCCNCC1`, in [1], the inhibition result is “Active”. Moreover, the inhibition entry in [2] was “inactive”.

With `Cc1cc(-c2ccc(Cl)cc2)[nH]c1C(=O)NC(CN)c1nc(C)c(CO)s1` (stereo in doubt; 27B), the CC50 in the data set on TZM was determined as 27.2 µM; with MT2, 24.9 µM. The IC50 in [3] is 2.2 µM; in [4] it was 4.1 µM.

For the molecule `CNCC(NC(=O)c1ccc(-c2cc(F)c(Cl)c(F)c2)[nH]1)c1ncc(CO)s1` (stereo in doubt; 88B), the CC50 with TZM amounted to 13.9 µM; with MT2, 11.9 µM. The 50% inhibitory concentration (IC50) in [3] amounted to 0.42 µM.

On to `COc1ccnc2[nH]cc(C(=O)C(=O)N3CCN(C(=O)c4ccccc4)C[C@H]3C)c12`, for which the inhibition entry in data set [1] is “Active”. The inhibition result in data set [2] was “inactive”.

Regarding `NCC(NC(=O)c1ccc(-c2ccc(Cl)c(F)c2)[nH]1)c1ncc(CO)s1` (stereo in doubt; 82B), the CC50 in the data set with TZM came out at 33 µM; in the data set with MT2, 36 µM. Besides, the half-inhibitory concentration (IC50) came to 0.57 µM in [3] and 1.2 µM in data set [4].

In the case of `NCC(NC(=O)c1ccc(-c2cc(F)c(Cl)c(F)c2)[nH]1)c1ncc(CO)s1` (stereo in doubt; 84B), the results for the CC50 with TZM and with MT2 were 20.6 µM and 17.4 µM, respectively. In addition, the IC50 in data set [4] was 0.97 µM.

In the case of `CC1(C)CC(NC(=O)C(=O)Nc2ccc(Cl)cc2)CC(C)(C)N1`, the IC50 in data set [5] was 2.9 µM; in [6], greater than 300 µM.

Regarding `CNCC(NC(=O)c1ccc(-c2ccc(Cl)cc2)[nH]1)c1nc(C)c(CO)s1` (stereo in doubt; 41B), the CC50 came out at 31.7 µM with TZM and 26.4 µM in the data set on MT2. Moreover, in data set [4], the concentration for half-maximal inhibition (IC50) was determined as 3.1 µM.

Turning to `CNCCC(NC(=O)c1ccc(-c2ccc(F)c(C)c2)[nH]1)c1nc(C)c(CO)s1` (stereo in doubt; 66B), the CC50 came to 36.4 µM in the data set on TZM and 25.3 µM in the data set on MT2. For the same molecule, the values for the concentration for half-maximal inhibition (IC50) in [3] and in [4] were 4.9 µM and 5 µM, respectively.

As to `CNCC(NC(=O)c1ccc(-c2ccc(C)c(F)c2)[nH]1)c1ncc(CO)s1` (stereo in doubt; 87B), the CC50 turned out to be 27.4 µM in the data set on TZM and 28.3 µM in the data set with MT2. The 50% inhibitory concentration (IC50) worked out at 1 µM in [3] and 0.99 µM in data set [4].

`CNCCC(NC(=O)c1ccc(-c2ccc(F)c(Cl)c2)[nH]1)c1nc(C)c(CO)s1` (stereo in doubt; 65B): the CC50 in the data set with TZM worked out at 22.3 µM; in the data set on MT2, 24.2 µM. Further, the half-maximal inhibitory concentration (IC50) in data set [3] came out at 4.6 µM; in data set [4], 5.7 µM.

For `CNCC(NC(=O)c1ccc(-c2ccc(Cl)c(F)c2)[nH]1)c1nc(C)c(CO)s1` (stereo in doubt; 42B), the CC50 in the data set with TZM came to 21.3 µM; in the data set with MT2 it was 18.1 µM. Further, the IC50 in [4] amounted to 2 µM.

Consider `COc1cc(C(=O)NC(CN)c2nc(C)c(CO)s2)[nH]c1-c1ccc(Cl)cc1` (stereo in doubt; 29B), for which the cytotoxic concentration (CC50) in the data set with TZM stood at 16.4 µM; in the data set with MT2, 15.7 µM. Besides, the 50% inhibitory concentration (IC50) in data set [3] came out at 16.9 µM.

Consider `Cc1nc(C(CN)NC(=O)c2ccc(-c3ccc(F)c(F)c3)[nH]2)sc1CO` (stereo in doubt; 25B), for which the half-maximal cytotoxic concentration (CC50) was determined as 58.6 µM with TZM and 64.6 µM in the data set on MT2. In data set [4], the IC50 was found to be 4.8 µM.

Turning to `Cc1cc(C(=O)NC(CN)c2nc(C)c(CO)s2)[nH]c1-c1ccc(Cl)cc1` (stereo in doubt; 28A), the CC50 is 22.2 µM in the data set on TZM and 18 µM in the data set with MT2. The IC50 in [3] (Human immunodeficiency virus 1, HXB2, TZM-bl) worked out at 3.6 µM; in [4] (Human immunodeficiency virus 1, 3B, MT2) it was 5.3 µM.

With `NCC(NC(=O)c1ccc(-c2ccc(Cl)cc2)[nH]1)c1ncc(CO)s1` (stereo in doubt; 81B), the half-maximal cytotoxic concentration (CC50) in the data set with TZM turned out to be 37.1 µM; with MT2 it was 34.5 µM. For the same molecule, the half-maximal inhibitory concentration (IC50) was 0.75 µM in data set [3] and 1.8 µM in data set [4].

For the molecule `Cc1nc(C(CN)NC(=O)c2ccc(-c3ccc(Cl)cc3)n2C)sc1CO` (stereo in doubt; 26B), the CC50 stood at 35.8 µM in the data set with TZM and 32.1 µM in the data set with MT2. Further, the half-inhibitory concentration (IC50) in data set [3] is 26 µM.

In the case of `Cc1nnc(C(=O)NC(C)(C)c2nc(C(=O)NCc3ccc(F)cc3)c(O)c(=O)n2C)o1`, in data set [7], the inhibition entry was “inactive”.

`Cc1cc(-c2ccc(C(=O)NC(CCN)c3nc(C)c(CO)s3)[nH]2)ccc1F` (stereo in doubt; 63B): the cytotoxic concentration (CC50) came out at 38.2 µM in the data set on TZM and 34.7 µM in the data set with MT2. For the same molecule, the IC50 stood at 7.8 µM in [3] and 3 µM in [4].

Turning to `Cc1cc(C(=O)NC(CN)c2nc(C)c(CO)s2)[nH]c1-c1ccc(Cl)cc1` (stereo in doubt; 28B), the CC50 with TZM stood at 5.2 µM; in the data set with MT2, 4.1 µM. The IC50 in data set [4] stood at 6.1 µM.

`CNCC(NC(=O)c1ccc(-c2ccc(C)c(F)c2)[nH]1)c1nc(C)c(CO)s1` (stereo in doubt; 43B): the CC50 in the data set on TZM amounted to 34.2 µM; with MT2, 30.6 µM. Also, the results for the IC50 in [3] and in [4] were 1.6 µM and 0.95 µM, respectively.

With `Cc1cc(-c2ccc(C(=O)NC(CCN(C)C)c3nc(C)c(CO)s3)[nH]2)ccc1F` (stereo in doubt; 69B), the CC50 with TZM and in the data set on MT2 was 23.5 µM throughout. The figures for the IC50 in data set [3] and in data set [4] were 4.8 µM and 2.9 µM, respectively.

Turning to `Cc1nc(C(CCN)NC(=O)c2ccc(-c3ccc(F)c(Cl)c3)[nH]2)sc1CO` (stereo in doubt; 62B), the half-maximal cytotoxic concentration (CC50) in the data set with TZM is 24.5 µM; with MT2, 24.9 µM. The values for the IC50 in data set [3] and in data set [4] were 8 µM and 9.3 µM, respectively.

As for `COc1cnc(-n2cnc(C)n2)c2[nH]cc(C(=O)C(=O)N3CCN(C(=O)c4ccccc4)CC3)c12`, the kinetic solubility at 2 h in data set [8] was greater than 100 µM. The apparent permeability from apical to basolateral (Papp A→B) at 10 µM in [9] came out at 7.62 ×10⁻⁶ cm/s. Moreover, the Papp B→A at 10 µM in [10] is 37.4 ×10⁻⁶ cm/s. In addition, in data set [11], the half-inhibitory concentration (IC50) is greater than 25 µM.

In the case of `Cc1nc(C(CCN(C)C)NC(=O)c2ccc(-c3ccc(F)c(Cl)c3)[nH]2)sc1CO` (stereo in doubt; 68B), the CC50 in the data set with TZM and in the data set with MT2 was 22 µM each time. Moreover, the IC50 turned out to be 1.8 µM in data set [3] and 4.4 µM in [4].

`CNCC(NC(=O)c1ccc(-c2ccc(Cl)c(F)c2)[nH]1)c1ncc(CO)s1` (stereo in doubt; 86B): the half-maximal cytotoxic concentration (CC50) in the data set with TZM was determined as 17.3 µM; in the data set on MT2, 18.3 µM. The IC50 in [3] stood at 0.95 µM; in data set [4], 4 µM.
